Calls of active or inactive are those of the source. The rule behind the calls is not given here.
Columns and labels:
[1] = molecular target: T1, Histone deacetylase 1 (Homo sapiens, UniProt Q13547); test: Inhibition of recombinant full length human C-terminal His/flag-tagged HDAC1 expressed in baculovirus infected Sf9 insect cells after 30 mins by fluorescence assay
[2] = molecular target: T2, Nicotinamide phosphoribosyltransferase (Homo sapiens, UniProt P43490); test: Inhibition of NAMPT (unknown origin) using NAM as substrate incubated for 5 mins followed by substrate addition measured after 15 mins by fluorometric method
Target sequence in this assay (P43490 whole entry): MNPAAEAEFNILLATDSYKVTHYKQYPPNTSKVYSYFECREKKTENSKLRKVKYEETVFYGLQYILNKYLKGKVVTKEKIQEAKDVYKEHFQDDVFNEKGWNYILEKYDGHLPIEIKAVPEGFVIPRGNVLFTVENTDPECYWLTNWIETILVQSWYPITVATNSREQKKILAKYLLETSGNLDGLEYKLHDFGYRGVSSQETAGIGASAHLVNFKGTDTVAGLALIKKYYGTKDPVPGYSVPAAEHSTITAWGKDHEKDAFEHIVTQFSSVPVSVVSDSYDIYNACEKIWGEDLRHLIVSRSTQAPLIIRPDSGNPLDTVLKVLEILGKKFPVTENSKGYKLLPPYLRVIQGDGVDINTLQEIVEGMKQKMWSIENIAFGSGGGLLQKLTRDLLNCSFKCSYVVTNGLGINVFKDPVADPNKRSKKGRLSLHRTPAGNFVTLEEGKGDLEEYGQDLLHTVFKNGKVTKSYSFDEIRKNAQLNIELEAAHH

[3] = tested on: HepG2; test: cells; format: functional, cell-based; conditions: Homo sapiens, HepG2, 72 h
[4] = tested on: A549; test: cells; format: functional, cell-based; conditions: Homo sapiens, A549, 72 h
[5] = tested on: HCT-116; test: cells; format: functional, cell-based; conditions: Homo sapiens, HCT-116, 72 h
[6] = tested on: Mus musculus; test: Toxicity in BALB/C nude mouse xenografted with human HCT116 cells assessed as body weight loss at 25 mg/kg, ip bid administered for 21 consecutive days measured every 3 days; format: organism-based; conditions: in vivo, 72 h
Outline: (§1)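 HCT116 tumour xenografts were grown in nude mice. Agents were given ip twice daily for 21 consecutive days. Tumour growth and body weight were followed. Tumour growth inhibition (TGI) and relative increment ratio (T/C) were derived. Data are mean ± standard deviation, compared with the control group by Student's t test.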

[7] = molecular target: Histone deacetylase 3/NCoR1 (Homo sapiens, UniProt O15379); test: Inhibition of human recombinant HDAC3/GST-tagged NCOR1 DAD (397 to 503 residues) expressed in baculovirus expression system after 30 mins by fluorescence assay
[8] = molecular target: Histone deacetylase 4 (Homo sapiens, UniProt P56524); test: Inhibition of recombinant human N-terminal GST-tagged HDAC4 (612 to end residues) expressed in baculovirus infected Sf9 insect cells after 30 mins by fluorescence assay
[9] = molecular target: T3, Histone deacetylase 8 (Homo sapiens, UniProt Q9BY41); test: Inhibition of recombinant human full length C-terminal His-tagged HDAC8 expressed in baculovirus infected Sf9 insect cells after 30 mins by fluorescence assay
T3 sequence (Q9BY41 whole entry): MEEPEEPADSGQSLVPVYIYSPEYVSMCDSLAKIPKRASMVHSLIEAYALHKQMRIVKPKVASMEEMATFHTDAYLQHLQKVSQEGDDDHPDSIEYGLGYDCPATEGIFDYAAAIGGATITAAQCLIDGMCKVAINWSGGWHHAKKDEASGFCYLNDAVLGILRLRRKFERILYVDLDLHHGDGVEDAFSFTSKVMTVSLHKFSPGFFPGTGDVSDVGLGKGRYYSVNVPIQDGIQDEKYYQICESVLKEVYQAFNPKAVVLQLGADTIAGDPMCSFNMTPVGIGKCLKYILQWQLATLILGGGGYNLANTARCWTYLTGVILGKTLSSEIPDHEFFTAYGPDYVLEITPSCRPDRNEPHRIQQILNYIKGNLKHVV

[10] = molecular target: T4, Histone deacetylase (Homo sapiens) (UniProt Q13547+O15379+Q9UBN7+Q92769+Q9UQL6+Q8WUI4+Q9BY41+Q96DB2+P56524+Q9UKV0+Q969S8); test: Inhibition of HDAC in human HCT116 cells assessed as increase in acetyl-histone H3 level at 1 to 5 uM after 24 hrs by Western blot analysis; format: cell-based
Outline: (§2)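 HCT116 cells were treated for 24 h at 1 μM and 5 μM. Acetylated histone H3 and acetylated histone H4 were detected by Western blot.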

[11] = molecular target: T4, Histone deacetylase (Homo sapiens); test: Inhibition of HDAC in human HCT116 cells assessed as increase in acetyl-histone H4 level at 1 to 5 uM after 24 hrs by Western blot analysis; format: cell-based; outline: as §2
[12] = molecular target: Histone deacetylase 2 (Homo sapiens, UniProt Q92769)
[13] = molecular target: T2, Nicotinamide phosphoribosyltransferase; test: Inhibition of NAMPT in human HCT116 cells assessed as decrease in cellular NAD+ level after 24 hrs by MTT dye based spectrophotometric analysis; format: cell-based
Outline: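 HCT116 cells were exposed to a concentration series for 24 h. Cellular NAD+ level was measured and concentration–response curves were fitted.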
Target sequence in this assay (P43490 whole entry, looked up): as the sequence (P43490 whole entry) above

[14] = molecular target: T5, Protein deacetylase HDAC6 (Homo sapiens, UniProt Q9UBN7); test: Inhibition of recombinant human full length C-terminal flag-tagged HDAC6 expressed in baculovirus infected Sf9 insect cells after 30 mins by fluorescence assay
T5 sequence (Q9UBN7 whole entry): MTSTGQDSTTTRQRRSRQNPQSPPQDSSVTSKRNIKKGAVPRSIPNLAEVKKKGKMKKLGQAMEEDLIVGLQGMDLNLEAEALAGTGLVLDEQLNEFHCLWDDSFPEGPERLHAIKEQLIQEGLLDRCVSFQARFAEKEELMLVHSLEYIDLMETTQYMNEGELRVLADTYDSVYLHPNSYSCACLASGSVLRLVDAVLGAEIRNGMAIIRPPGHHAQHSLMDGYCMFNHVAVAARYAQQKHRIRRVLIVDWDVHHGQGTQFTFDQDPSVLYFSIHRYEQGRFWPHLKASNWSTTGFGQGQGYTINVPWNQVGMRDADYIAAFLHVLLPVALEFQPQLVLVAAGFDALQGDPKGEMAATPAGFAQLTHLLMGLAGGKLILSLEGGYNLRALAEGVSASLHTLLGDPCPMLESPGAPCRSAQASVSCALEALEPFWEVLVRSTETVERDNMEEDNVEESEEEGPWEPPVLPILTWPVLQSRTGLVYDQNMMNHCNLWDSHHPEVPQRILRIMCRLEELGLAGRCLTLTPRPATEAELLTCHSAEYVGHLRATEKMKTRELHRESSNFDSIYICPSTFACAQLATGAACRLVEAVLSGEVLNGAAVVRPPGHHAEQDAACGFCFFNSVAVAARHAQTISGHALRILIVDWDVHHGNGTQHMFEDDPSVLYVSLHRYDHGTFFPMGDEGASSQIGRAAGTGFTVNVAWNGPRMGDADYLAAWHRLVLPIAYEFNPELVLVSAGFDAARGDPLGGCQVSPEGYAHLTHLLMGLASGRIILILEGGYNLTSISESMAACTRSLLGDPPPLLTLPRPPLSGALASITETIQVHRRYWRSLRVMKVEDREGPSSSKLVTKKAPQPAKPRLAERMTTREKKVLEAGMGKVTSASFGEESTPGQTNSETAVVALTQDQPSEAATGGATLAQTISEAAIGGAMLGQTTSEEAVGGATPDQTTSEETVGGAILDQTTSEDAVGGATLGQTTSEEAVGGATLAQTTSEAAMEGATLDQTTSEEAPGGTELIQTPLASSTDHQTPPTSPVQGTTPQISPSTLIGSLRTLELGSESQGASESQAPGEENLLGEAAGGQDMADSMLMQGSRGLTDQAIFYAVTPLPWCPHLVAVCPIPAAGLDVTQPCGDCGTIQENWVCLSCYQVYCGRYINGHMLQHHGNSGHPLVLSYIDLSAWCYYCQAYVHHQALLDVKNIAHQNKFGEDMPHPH

[15] = molecular target: T2, Nicotinamide phosphoribosyltransferase; test: Binding affinity to NAMPT in human HCT116 cells assessed as change in melting temperature at 10 uM after 3 hrs by CETSA; format: cell-based
Target sequence in this assay (P43490 whole entry, looked up): as the sequence (P43490 whole entry) above

[16] = molecular target: T1, Histone deacetylase 1; test: Potency index, ratio of SAHA IC50 to compound IC50 for recombinant human full length C-terminal His/flag-tagged HDAC1 expressed in baculovirus infected Sf9 insect cells
[17] = tested on: HCT-116; test: animal or person; format: functional, Homo sapiens; conditions: Mus musculus, HCT-116, ip, 72 h, read-out: TGI
[18] = tested on: Mus musculus; test: Toxicity in BALB/C nude mouse xenografted with human HCT116 cells assessed as body weight loss at 15 mg/kg, ip bid administered for 21 consecutive days measured every 3 days; format: organism-based; conditions: in vivo, 72 h; outline: as §1
[19] = tested on: HCT-116; test: Antitumor activity against human HCT116 cells xenografted in BALB/C nude mouse assessed as tumor growth inhibition at 15 mg/kg, ip bid administered for 21 consecutive days measured every 3 days; format: functional; conditions: HCT-116, ip, 72 h, read-out: TGI; outline: as §1

T1 sequence (Q13547 whole entry): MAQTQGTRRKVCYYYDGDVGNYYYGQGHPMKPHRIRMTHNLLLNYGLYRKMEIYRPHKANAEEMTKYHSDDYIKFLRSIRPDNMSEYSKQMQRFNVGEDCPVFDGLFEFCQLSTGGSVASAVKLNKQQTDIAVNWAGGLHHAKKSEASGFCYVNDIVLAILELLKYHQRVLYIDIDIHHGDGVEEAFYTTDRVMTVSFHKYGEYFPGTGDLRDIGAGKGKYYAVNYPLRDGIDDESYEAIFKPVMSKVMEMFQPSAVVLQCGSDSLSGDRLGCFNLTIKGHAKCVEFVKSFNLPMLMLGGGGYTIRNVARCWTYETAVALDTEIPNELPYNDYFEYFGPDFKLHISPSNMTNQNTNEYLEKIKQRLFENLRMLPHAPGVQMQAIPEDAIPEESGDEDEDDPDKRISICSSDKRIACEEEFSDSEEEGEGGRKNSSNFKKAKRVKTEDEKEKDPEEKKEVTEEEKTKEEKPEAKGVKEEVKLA
Histone deacetylase 4, sequence (P56524 whole entry): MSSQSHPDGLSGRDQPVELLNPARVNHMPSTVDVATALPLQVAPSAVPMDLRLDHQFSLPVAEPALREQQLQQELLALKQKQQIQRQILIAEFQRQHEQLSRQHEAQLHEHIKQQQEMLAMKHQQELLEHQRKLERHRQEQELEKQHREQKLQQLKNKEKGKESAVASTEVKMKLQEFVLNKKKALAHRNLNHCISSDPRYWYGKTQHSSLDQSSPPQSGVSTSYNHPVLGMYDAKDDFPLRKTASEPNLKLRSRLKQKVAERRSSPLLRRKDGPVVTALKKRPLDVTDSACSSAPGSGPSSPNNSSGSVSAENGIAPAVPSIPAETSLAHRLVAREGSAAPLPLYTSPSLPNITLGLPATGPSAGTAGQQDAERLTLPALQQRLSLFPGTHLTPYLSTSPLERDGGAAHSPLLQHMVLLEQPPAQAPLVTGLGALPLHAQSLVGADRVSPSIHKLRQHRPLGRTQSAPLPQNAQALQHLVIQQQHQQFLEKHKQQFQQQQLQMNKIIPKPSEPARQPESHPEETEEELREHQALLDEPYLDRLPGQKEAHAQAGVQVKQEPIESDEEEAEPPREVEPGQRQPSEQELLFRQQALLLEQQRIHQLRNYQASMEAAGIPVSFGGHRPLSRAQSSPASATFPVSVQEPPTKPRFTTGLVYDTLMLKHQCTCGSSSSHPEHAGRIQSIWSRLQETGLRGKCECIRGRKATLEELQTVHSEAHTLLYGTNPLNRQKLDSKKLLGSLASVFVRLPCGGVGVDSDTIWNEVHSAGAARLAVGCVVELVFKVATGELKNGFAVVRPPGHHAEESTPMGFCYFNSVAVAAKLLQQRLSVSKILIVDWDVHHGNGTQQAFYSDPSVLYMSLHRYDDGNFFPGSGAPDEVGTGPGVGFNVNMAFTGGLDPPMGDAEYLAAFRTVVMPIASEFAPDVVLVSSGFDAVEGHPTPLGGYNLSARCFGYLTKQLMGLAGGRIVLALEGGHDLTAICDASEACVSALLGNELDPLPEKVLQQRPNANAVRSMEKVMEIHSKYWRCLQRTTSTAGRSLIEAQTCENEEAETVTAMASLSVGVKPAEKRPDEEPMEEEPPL
Histone deacetylase 2, sequence (Q92769 whole entry): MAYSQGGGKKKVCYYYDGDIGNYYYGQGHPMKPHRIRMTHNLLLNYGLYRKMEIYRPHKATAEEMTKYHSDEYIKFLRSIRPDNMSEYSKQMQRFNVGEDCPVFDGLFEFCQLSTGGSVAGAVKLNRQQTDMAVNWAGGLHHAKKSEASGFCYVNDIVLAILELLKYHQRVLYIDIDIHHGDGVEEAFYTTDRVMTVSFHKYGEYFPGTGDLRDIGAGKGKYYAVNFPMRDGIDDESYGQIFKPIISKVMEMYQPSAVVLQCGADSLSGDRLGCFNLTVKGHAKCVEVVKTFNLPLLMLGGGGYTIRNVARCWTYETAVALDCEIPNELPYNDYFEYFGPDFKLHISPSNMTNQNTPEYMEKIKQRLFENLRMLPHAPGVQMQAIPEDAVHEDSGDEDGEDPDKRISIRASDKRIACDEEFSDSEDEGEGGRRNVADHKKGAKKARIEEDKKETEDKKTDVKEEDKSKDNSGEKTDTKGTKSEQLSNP

Compound: CC(C)CCN(CCCCCC(=O)NO)c1ncc(C(=O)NCCCn2ccnc2)s1
- IC50 [1]: 0.06 µM
- IC50 [2]: 0.02 µM
- IC50 [3]: 106 µM
- IC50 [4]: 13 µM
- IC50 [5]: 85 µM

Compound: O=C(CCCCCCC(=O)Nc1ccccc1)NO [VORINOSTAT]
- Activity [6]: Non-Toxic

Compound: O=C(CCCCCCN(Cc1ccc(F)cc1)c1ncc(C(=O)NCc2cccnc2)s1)NO
- IC50 [1]: 0.095 µM
- IC50 [2]: 0.47 µM
- IC50 [3]: 14 µM
- IC50 [4]: 22 µM
- IC50 [5]: 17 µM

Compound: O=C(NO)c1ccc(CN(Cc2ccc(F)cc2)c2ncc(C(=O)NCCCn3ccnc3)s2)cc1
- IC50 [1]: 0.046 µM
- IC50 [2]: 0.014 µM
- IC50 [3]: 79 µM
- IC50 [4]: 7.3 µM
- IC50 [5]: 99 µM

Compound: O=C(CCCCCN(Cc1ccc(F)cc1)c1ncc(C(=O)NCCCn2ccnc2)s1)NO
- IC50 [1]: 0.1 µM
- IC50 [2]: 0.007 µM
- IC50 [3]: 30 µM
- IC50 [4]: 54 µM
- IC50 [5]: 19 µM

Compound: O=C(CCCCCCCN(Cc1ccc(F)cc1)c1ncc(C(=O)NCCCn2ccnc2)s1)NO
- IC50 [1]: 0.044 µM
- IC50 [2]: 0.018 µM
- IC50 [3]: 26 µM
- IC50 [4]: 6.6 µM
- IC50 [5]: 63 µM

Compound: O=C(CCCCCCN(Cc1ccc(F)cc1)c1ncc(C(=O)NCCCn2ccnc2)s1)NO
- IC50 [1]: 0.036 µM
- IC50 [2]: 0.019 µM
- IC50 [7]: 0.0041 µM
- IC50 [8]: 21 µM
- IC50 [9]: 0.351 µM
- IC50 [3]: 9.4 µM
- IC50 [4]: 9.7 µM
- inhibition [10]: Dose-dependent effect
- inhibition [11]: Dose-dependent effect
- IC50 [12]: 0.033 µM
- IC50 [5]: 9.7 µM
- inhibition [13]: Active
- IC50 [14]: 0.0062 µM
- ΔTm [15]: 7.36 °C

Compound: CC(C)CCN(CCCCCCC(=O)NO)c1ncc(C(=O)NCc2cccnc2)s1
- IC50 [1]: 0.036 µM
- IC50 [2]: 0.22 µM
- IC50 [3]: 7 µM
- IC50 [4]: 19 µM
- IC50 [5]: 12 µM

Compound: CC(C)CCN(CCCCCCC(=O)NO)c1ncc(C(=O)NCCCn2ccnc2)s1
- IC50 [1]: 0.002 µM
- IC50 [2]: 0.015 µM
- Activity [6]: Non-Toxic
- IC50 [7]: 0.00067 µM
- IC50 [8]: 12 µM
- IC50 [9]: 0.204 µM
- IC50 [3]: 24 µM
- IC50 [4]: 5.2 µM
- inhibition [10]: Dose-dependent effect
- inhibition [11]: Dose-dependent effect
- Ratio IC50 [16]: 10
- IC50 [12]: 0.0068 µM
- IC50 [5]: 30 µM
- inhibition [13]: Active
- IC50 [14]: 0.00064 µM
- inhibition in vivo at 25 mg/kg [17]: 42%
- ΔTm [15]: 3.01 °C

Compound: O=C(/C=C/c1cccnc1)NCCCCC1CCN(C(=O)c2ccccc2)CC1 [DAPORINAD]
- Activity [18]: Non-Toxic
- IC50 [4]: 3.7 µM
- inhibition in vivo at 15 mg/kg [19]: 39%

Compound: O=C(/C=C/c1ccc(CN(Cc2ccc(F)cc2)c2ncc(C(=O)NCCCn3ccnc3)s2)cc1)NO
- IC50 [1]: 0.091 µM
- IC50 [2]: 0.014 µM
- IC50 [3]: 13 µM
- IC50 [4]: 2.7 µM
- IC50 [5]: 83 µM

Source: ChEMBL document CHEMBL4138269, “Dual NAMPT/HDAC Inhibitors as a New Strategy for Multitargeting Antitumor Drug Discovery” (ACS Med Chem Lett, 2018)
